These results are taken from ChEMBL document CHEMBL2346548, “Design, synthesis, and structure-activity relationship studies of tryptanthrins as antitubercular agents” (J Nat Prod, 2013).

Series [1] relates to Mycobacterium tuberculosis. The series is described as follows: Antitubercular activity against Mycobacterium tuberculosis H37Rv incubated at 37 degC for 7 days by microplate alamar blue assay. As to conditions: for MIC: Mycobacterium tuberculosis, H37Rv, 168 h. The series is classed as functional. Put shortly:
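Mtb H37Rv was grown in 7H9 broth with glycerol, Casitone, 10% OADC and 0.05% Tween 80 to OD600 0.4. Compounds were 2-fold serially diluted from DMSO stocks in 7H9, and wells were inoculated at 2 × 10⁵ CFU/mL. After 7 days at 37 °C, Alamar Blue was added and read after a further 24 h. MIC was the lowest concentration preventing the blue-to-pink change.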

The nature of series [2]: Solubility in simulated gastric fluid at pH 1.5 by HPLC method. The series is classed as physicochemical. The method, boiled down:
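Compound at 200 μM final in 2% DMSO in simulated gastric fluid, shaken 24 h at room temperature; HPLC-photodiode array detection at 230 nm; duplicate means.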

A short description of series [3]: Permeability across basolateral to apical side in human Caco2 cells incubated for 1 hr at 37 degC by HPLC-MS/MS method. The series is classed as ADME, cell-based. As to conditions: Caco-2.
The subject of series [4] is Mycobacterium tuberculosis. The series can be described thus: Antitubercular activity against Mycobacterium tuberculosis H37Rv incubated at 37 degC for 14 days in presence of 40% human serum by microplate alamar blue assay. Format: functional. Particulars: 336 h. Put shortly: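 This is the MABA run in 7H9 broth containing 40% human serum. Compounds were 2-fold serially diluted, and wells were inoculated with H37Rv at 2 × 10⁵ CFU/mL. Incubation was at 37 °C for 14 days, then Alamar Blue was added. MIC was the lowest concentration preventing the blue-to-pink colour change.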

The nature of series [5]: Distribution coefficient, log D of the compound between n-octanol and PBS buffer at pH 7.4 incubated for 1 hr by shake flask method. The series is classed as physicochemical. Put shortly:
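Partition between n-octanol and PBS pH 7.4 after 1 h shaking at room temperature; phases analysed by HPLC with photodiode detection; logD = log10 of organic/aqueous amount.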

Another series has as its system Vero. The series is described as follows: Cytotoxicity against african green monkey Vero cells. Particulars: Chlorocebus sabaeus, Vero; read-out: IC50. The series is classed as cell-based, Chlorocebus sabaeus.
In another series the target is CYP2C9 (Homo sapiens, UniProt P11712). The series is described as follows: Inhibition of human recombinant CYP2C9 at 10 uM incubated for 80 mins at 37 degC using 7-methoxy-4-trifluoromethylcoumarin substrate. The series is classed as ADME. As to conditions: recombinant CYP2C9, probe 7-methoxy-4-trifluoromethylcoumarin.
A further series concerns the target CYP2C19 (Homo sapiens, UniProt P33261). The series is described as follows: Inhibition of human recombinant CYP2C19 at 10 uM incubated for 60 mins at 37 degC using 3-cyano-7-ethoxycoumarin substrate. The series is classed as ADME. Particulars: recombinant CYP2C19, probe 3-cyano-7-ethoxycoumarin.
For another series, the target named is CYP3A4 (Homo sapiens, UniProt P08684). The series can be described thus: Inhibition of human recombinant CYP3A4 at 10 uM incubated for 30 mins at 37 degC using 7-benzyloxy-4-(trifluoromethyl)coumarin substrate. Format: ADME. Particulars: recombinant CYP3A4, probe 7-benzyloxy-4-(trifluoromethyl)coumarin.
Series [6] can be described thus: Protein binding in human plasma at 10 uM incubated for 8 hrs at 37 degC by equilibrium dialysis method. Particulars: read-out: PPB (converted). The series is classed as ADME, cell-free. Put shortly: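 Equilibrium dialysis: 10 μM compound in 1% DMSO in human plasma vs 0.05 M phosphate buffer pH 7.5 across 12–14 K cutoff membrane, at least 8 h at 37 °C; HPLC-photodiode detection at 230 nm; duplicate means.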

Series [7] is described as follows: Metabolic stability in human liver microsomes assessed as parent compound remaining at 1 uM incubated for 1 hr by HPLC-MS/MS method. The series is classed as ADME, Microsome. As to conditions: read-out: Stability. Put shortly: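 Pooled mixed-gender human liver microsomes (0.3 mg/mL protein), 1 μM compound with NADP-regenerating system in phosphate buffer pH 7.4, 1 h at 37 °C; parent measured at start and end by HPLC-MS/MS; duplicate means.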

Series [8] in a line: Permeability across apical to basolateral side in human Caco2 cells incubated for 1 hr at 37 degC by HPLC-MS/MS method. The series is classed as ADME, cell-based. Particulars: Caco-2. Put shortly:
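TC7 (Caco-2 subclone) monolayer; 10 μM compound in 1% DMSO in HBSS-MES pH 6.5 on apical donor side, basolateral receiver pH 7.4; shaken 1 h at 37 °C; receiver sampled, HPLC-MS/MS; duplicate means.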
A general note: Caco-2 monolayers are a common model of the intestinal barrier.

A short description of series [9]: Solubility in simulated intestinal fluid at pH 7.6 by HPLC method. The series is classed as physicochemical. Put shortly:
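Simulated intestinal fluid medium; each analogue 200 μM final in 2% DMSO, shaken 24 h at room temperature, then HPLC with photodiode array read at 230 nm; duplicate, means given.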

Series [10] can be described thus: Aqueous solubility in PBS buffer at pH 7.4 by HPLC method. Format: physicochemical. Put shortly: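 Compound at 200 μM final in 2% DMSO in PBS pH 7.4, shaken 24 h at room temperature; quantified by HPLC with photodiode array detection at 230 nm; duplicate, mean reported.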
Series [11] deals with Mycobacterium tuberculosis. The series can be described thus: Antitubercular activity against non-replicating Mycobacterium tuberculosis H37Rv incubated for 10 days by LORA method. Format: functional. Particulars: 240 h. The method, boiled down: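 H37Rv carrying pFCA-luxAB was adapted to low oxygen by gradual self-depletion in a sealed, slowly stirred flask. It was then exposed to compounds for 10 days under anaerobic conditions. Cultures recovered for 28 h in ambient oxygen before n-decanal substrate was added and luminescence read. MIC was the lowest concentration giving a 90% reduction in luminescence versus untreated controls.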

A short description of series [12]: Half life in female rat at 56 mg/kg, po. Format: ADME, organism-based. Also noted: dose 56 mg/kg, route oral. Particulars: in vivo.
The nature of series [13]: Efflux ratio in human Caco2 cells incubated for 1 hr at 37 degC by HPLC-MS/MS method. The series is classed as ADME, cell-based. As to conditions: Caco-2.
Series [14] in a line: Half life in male rat at 56 mg/kg, po. Format: ADME, organism-based. Also noted: dose 56 mg/kg, route oral. As to conditions: in vivo.
The mark [15] stands for this setting: PBS buffer, read-out: solubility.

≈ marks a conversion by molar mass, not a printed value.

CYP3A4, sequence (P08684 whole entry): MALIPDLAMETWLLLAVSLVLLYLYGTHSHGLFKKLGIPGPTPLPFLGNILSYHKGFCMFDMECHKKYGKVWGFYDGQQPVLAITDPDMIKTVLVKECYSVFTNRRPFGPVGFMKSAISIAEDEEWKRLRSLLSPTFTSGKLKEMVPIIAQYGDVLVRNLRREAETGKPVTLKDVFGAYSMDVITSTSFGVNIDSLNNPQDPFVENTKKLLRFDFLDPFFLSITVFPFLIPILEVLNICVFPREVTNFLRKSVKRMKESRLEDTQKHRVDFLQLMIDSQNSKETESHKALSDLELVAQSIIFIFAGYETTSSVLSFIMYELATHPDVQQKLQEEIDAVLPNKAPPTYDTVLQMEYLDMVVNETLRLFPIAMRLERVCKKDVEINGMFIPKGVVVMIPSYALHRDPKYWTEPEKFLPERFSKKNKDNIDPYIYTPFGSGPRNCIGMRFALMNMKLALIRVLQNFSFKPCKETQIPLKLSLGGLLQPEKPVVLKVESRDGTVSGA
CYP2C9, sequence (P11712 whole entry): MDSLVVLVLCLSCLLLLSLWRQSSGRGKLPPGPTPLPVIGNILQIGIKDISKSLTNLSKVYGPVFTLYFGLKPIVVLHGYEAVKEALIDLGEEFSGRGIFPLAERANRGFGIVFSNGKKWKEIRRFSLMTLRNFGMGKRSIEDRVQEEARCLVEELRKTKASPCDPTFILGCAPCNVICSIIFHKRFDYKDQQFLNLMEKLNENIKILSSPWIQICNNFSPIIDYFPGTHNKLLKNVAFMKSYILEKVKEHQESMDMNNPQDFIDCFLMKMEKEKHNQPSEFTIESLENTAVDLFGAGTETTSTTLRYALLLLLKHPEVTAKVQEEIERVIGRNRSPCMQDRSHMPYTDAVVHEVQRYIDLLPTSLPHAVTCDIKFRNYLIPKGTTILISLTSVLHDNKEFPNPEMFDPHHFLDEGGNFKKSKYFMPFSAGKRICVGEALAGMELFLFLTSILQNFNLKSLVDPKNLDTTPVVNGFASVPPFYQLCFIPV
CYP2C19, sequence (P33261 whole entry): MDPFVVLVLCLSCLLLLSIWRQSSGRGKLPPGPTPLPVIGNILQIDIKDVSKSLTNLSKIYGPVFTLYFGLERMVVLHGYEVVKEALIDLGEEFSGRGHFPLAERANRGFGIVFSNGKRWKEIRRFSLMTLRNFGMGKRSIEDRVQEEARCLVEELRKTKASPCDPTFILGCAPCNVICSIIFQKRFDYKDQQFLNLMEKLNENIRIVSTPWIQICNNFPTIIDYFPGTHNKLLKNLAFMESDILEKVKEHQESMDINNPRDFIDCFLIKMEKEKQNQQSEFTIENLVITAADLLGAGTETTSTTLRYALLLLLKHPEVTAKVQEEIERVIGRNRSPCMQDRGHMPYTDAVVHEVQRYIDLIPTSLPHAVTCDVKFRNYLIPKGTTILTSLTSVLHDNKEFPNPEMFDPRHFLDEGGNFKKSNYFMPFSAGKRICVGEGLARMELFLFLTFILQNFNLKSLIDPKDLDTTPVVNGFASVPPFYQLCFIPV

For the molecule `CCOC(=O)c1ccc2c(c1)C(=O)c1nc3ccccc3c(=O)n1-2`, the MIC (commonly the smallest concentration in the dilution series that meets the test's criterion for growth inhibition) in [1] is 0.5 µg/mL (≈ 1.56 µM); in [4] it was 1 µg/mL. Further, the figures for the solubility in series [2], in series [9] and in series [10] (setting [15]) were 1.5 µM (≈ 0.48 µg/mL), 11.1 µM (≈ 3.56 µg/mL) and 3.8 µM (≈ 1.22 µg/mL), respectively. Besides, the Papp B→A (in general, how fast a substance crosses the layer from the basolateral side) at 1 h in series [3] was 0.8 ×10⁻⁶ cm/s. Further, the logD (usually lipophilicity at a set pH, counting ionised and neutral species) at 1 h in series [5] was determined as 2.94. Also, in the series with Vero, the IC50 (usually the concentration that inhibits the measured activity by half) is > 16 µg/mL. Besides, the inhibition (usually the relative decrease from the control value, in per cent) at 80 min, 10 µM on CYP2C9 is 38%. In addition, the inhibition at 1 h, 10 µM at CYP2C19 stood at 10%. On CYP3A4, the inhibition at 0.5 h, 10 µM was 5%. Besides, the fraction unbound at 8 h, 10 µM in series [6] was 0.016. The remaining at 1 h, 1 µM in series [7] was 0%. The Papp A→B (as a rule, the apparent permeability from the apical to the basolateral side of a cell layer) at 1 h in [8] was 4.2 ×10⁻⁶ cm/s.

Consider `O=C1c2cc([N+](=O)[O-])ccc2-n2c1nc1ccccc1c2=O`, for which the MBC90 in [1] amounted to 0.25 µg/mL (≈ 0.853 µM). The MIC stood at 0.032 µg/mL (≈ 0.109 µM) in series [1] and 0.5 µg/mL in [4]. The solubility (in general, the dissolved amount per volume that the medium holds) in [2] was 5.1 µM (≈ 1.5 µg/mL); in [9] it was 152 µM (≈ 44.5 µg/mL); in series [10] (setting [15]), 64.3 µM (≈ 18.9 µg/mL). Also, the IC50 in the series with Vero turned out to be 28 µg/mL (≈ 95.5 µM). In addition, the MIC90 (usually the lowest concentration that inhibits either 90% of growth or 90% of the strains tested, depending on the study) in series [11] was 2.4 µg/mL (≈ 8.18 µM). Besides, the fraction unbound at 8 h, 10 µM in series [6] was 0.031. Moreover, the remaining at 1 h, 1 µM in series [7] was 33%.

The molecule `O=C1c2ccccc2-n2c1nc1ccccc1c2=O` [TRYPTANTHRIN] registered an MBC90 in series [1] of 1 µg/mL (≈ 4.03 µM). In addition, the minimal inhibitory concentration (MIC) came to 1 µg/mL (≈ 4.03 µM) in [1] and 1 µg/mL in series [4]. In addition, the values for the solubility in series [2], in series [9] and in series [10] (buffer) were 11.7 µM (≈ 2.9 µg/mL), 12.9 µM (≈ 3.2 µg/mL) and 5.4 µM (≈ 1.34 µg/mL), respectively. In [3], this molecule returned a Papp B→A at 1 h of 22.5 ×10⁻⁶ cm/s. Further, the half-life (as a rule, the time in which the quantity being followed falls by half) in series [12] was 261 min; in series [14], 336 min. The molecule further yielded a logD at 1 h in series [5] of 2.29. Also, the IC50 with Vero was > 8 µg/mL. Further, the inhibition at 80 min, 10 µM on CYP2C9 was found to be 25%. Also, the inhibition at 1 h, 10 µM on CYP2C19 was 9%. In addition, the inhibition at 0.5 h, 10 µM on CYP3A4 came to 12%. The fraction unbound at 8 h, 10 µM in [6] was 0.041. For the same molecule, the efflux ratio – broadly, a quotient of directional permeabilities that is used to spot active efflux – at 1 h in series [13] is > 1. The remaining at 1 h, 1 µM in series [7] came out at 15%. Besides, in [8], the Papp A→B at 1 h turned out to be 60.1 ×10⁻⁶ cm/s.

`O=C1c2ccc(Cl)cc2-n2c1nc1ccccc1c2=O` had an MBC90 in series [1] of 0.5 µg/mL (≈ 1.77 µM). Besides, the MIC was 0.25 µg/mL (≈ 0.884 µM) in series [1] and 0.5 µg/mL in series [4]. In addition, the solubility is 71.9 µM (≈ 20.3 µg/mL) in [2] and 20.3 µM (≈ 5.74 µg/mL) in [9]. Moreover, the Papp B→A at 1 h in series [3] amounted to 0.1 ×10⁻⁶ cm/s. The molecule also registered a logD at 1 h in series [5] of 2.45. The IC50 in the series on Vero was > 50 µg/mL. The MIC90 in series [11] was > 50 µg/mL. Besides, the inhibition at 80 min, 10 µM at CYP2C9 was determined as 25%. Moreover, the inhibition at 1 h, 10 µM at CYP2C19 came to 4%. The inhibition at 0.5 h, 10 µM at CYP3A4 turned out to be 7%. For the same molecule, the fraction unbound at 8 h, 10 µM in series [6] is 0.01. In addition, the remaining at 1 h, 1 µM in series [7] turned out to be 27%. The Papp A→B at 1 h in series [8] came to 0.4 ×10⁻⁶ cm/s.

Take `O=C1c2cc(Br)ccc2-n2c1nc1ccccc1c2=O`: the MIC stood at 0.125 µg/mL (≈ 0.382 µM) in series [1] and 0.5 µg/mL in series [4]. For the same molecule, the solubility in series [2] was 2.3 µM (≈ 0.752 µg/mL); in [9], 92.9 µM (≈ 30.4 µg/mL); in [10] (setting [15]), 2.6 µM (≈ 0.851 µg/mL). The molecule further yielded a Papp B→A at 1 h in series [3] of 7.6 ×10⁻⁶ cm/s. For the same molecule, the IC50 in the series with Vero came out at 35 µg/mL (≈ 107 µM). In addition, the MIC90 in [11] was > 50 µg/mL. In addition, the efflux ratio at 1 h in series [13] is > 1. Besides, the remaining at 1 h, 1 µM in [7] is 59%. This molecule displayed a Papp A→B at 1 h in [8] of 23.8 ×10⁻⁶ cm/s.
